Measurements: ChEMBL document CHEMBL4689842, “EUbOPEN Chemogenomics Library wave 1” (2021)
Values joined by “and” are separate entries in the source; they are usually repeats but may differ in a detail not shown here. Equal entries are not always repeated.

Test system: Fibroblast
Assay: Multiplex assay against human fibroblast
Assay type: toxicity, cell-based
Summary of the method: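 At seeding, live cells were stained with Hoechst33342, BioTracker Green Microtubule Cytoskeleton Dye, MitoTracker Red and Annexin V Alexa Fluor 680. After compound addition they were imaged on a CQ1 microscope at 37°C and 5% CO2, and CellPathfinder machine-learning gating sorted them into Hoechst high-intensity objects or normal cells, with normal cells further split into healthy, pyknosed or fragmented nuclei and pyknosed cells into mitotic or apoptotic. Tubulin, mitochondrial-mass and membrane-permeability phenotypes are given as per cents of cells with healthy nuclei.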

[1] = 12 h, 1 µM, compound concentration 1 uM, replicate 1
[2] = 12 h, 1 µM, compound concentration 1 uM, replicate 2
[3] = 12 h, 10 µM, compound concentration 10 uM, replicate 1
[4] = 12 h, 10 µM, compound concentration 10 uM, replicate 2
[5] = 24 h, 1 µM, compound concentration 1 uM, replicate 1
[6] = 24 h, 1 µM, compound concentration 1 uM, replicate 2
[7] = 24 h, 10 µM, compound concentration 10 uM, replicate 1
[8] = 24 h, 10 µM, compound concentration 10 uM, replicate 2
[9] = 48 h, 1 µM, compound concentration 1 uM, replicate 1
[10] = 48 h, 1 µM, compound concentration 1 uM, replicate 2
[11] = 48 h, 10 µM, compound concentration 10 uM, replicate 1
[12] = 48 h, 10 µM, compound concentration 10 uM, replicate 2

SMILES: CC(C)NC(=O)N1CC[C@H](NC2=Nc3cc(F)ccc3N(CC(F)F)c3ccc(Cl)cc32)C1
- Population Apoptotic (%) [1]: 68%
- Population Fragmented Nuclei (%) [1]: 27%
- Population Healthy Nuclei (%) [1]: 30%
- Population Hoechst High Intensity Objects (%) [1]: 12%
- Population Membrane Permeable-Phenotype (%) [1]: 4%
- Population Mitochondria Different-Phenotype (%) [1]: 4%
- Population Mitotic Cells (%) [1]: 31%
- Population Normal (%) [1]: 87%
- Population Pyknosed Nuclei (%) [1]: 42%
- Population Tubulin-Different-Phenotype (%) [1]: 14%
- Total Cell Count [1]: 79
- Population Apoptotic (%) [2]: 33%
- Population Fragmented Nuclei (%) [2]: 5%
- Population Healthy Nuclei (%) [2]: 89%
- Population Hoechst High Intensity Objects (%) [2]: 9%
- Population Mitochondria Different-Phenotype (%) [2]: 18%
- Population Mitotic Cells (%) [2]: 66%
- Population Normal (%) [2]: 90%
- Population Pyknosed Nuclei (%) [2]: 5%
- Total Cell Count [2]: 293
- Population Apoptotic (%) [3]: 70%
- Population Fragmented Nuclei (%) [3]: 29%
- Population Healthy Nuclei (%) [3]: 40%
- Population Hoechst High Intensity Objects (%) [3]: 13%
- Population Membrane Permeable-Phenotype (%) [3]: 8%
- Population Mitochondria Different-Phenotype (%) [3]: 21%
- Population Mitotic Cells (%) [3]: 29%
- Population Normal (%) [3]: 86%
- Population Pyknosed Nuclei (%) [3]: 29%
- Population Tubulin-Different-Phenotype (%) [3]: 89%
- Total Cell Count [3]: 160
- Population Apoptotic (%) [4]: 0%
- Population Fragmented Nuclei (%) [4]: 6%
- Population Healthy Nuclei (%) [4]: 81%
- Population Membrane Permeable-Phenotype (%) [4]: 13%
- Population Mitochondria Different-Phenotype (%) [4]: 63%
- Population Mitotic Cells (%) [4]: 100%
- Population Pyknosed Nuclei (%) [4]: 11%
- Population Tubulin-Different-Phenotype (%) [4]: 58%
- Total Cell Count [4]: 62
- Population Apoptotic (%) [5]: 62%
- Population Fragmented Nuclei (%) [5]: 21%
- Population Healthy Nuclei (%) [5]: 40%
- Population Hoechst High Intensity Objects (%) [5]: 9%
- Population Membrane Permeable-Phenotype (%) [5]: 25%
- Population Mitochondria Different-Phenotype (%) [5]: 6%
- Population Mitotic Cells (%) [5]: 37%
- Population Normal (%) [5]: 90%
- Population Pyknosed Nuclei (%) [5]: 38%
- Population Tubulin-Different-Phenotype (%) [5]: 22%
- Total Cell Count [5]: 84
- Population Apoptotic (%) [6]: 50%
- Population Fragmented Nuclei (%) [6]: 5%
- Population Healthy Nuclei (%) [6]: 88%
- Population Hoechst High Intensity Objects (%) [6]: 6%
- Population Membrane Permeable-Phenotype (%) [6]: 6%
- Population Mitochondria Different-Phenotype (%) [6]: 19%
- Population Mitotic Cells (%) [6]: 50%
- Population Normal (%) [6]: 93%
- Population Pyknosed Nuclei (%) [6]: 5%
- Population Tubulin-Different-Phenotype (%) [6]: 9%
- Total Cell Count [6]: 281
- Population Apoptotic (%) [7]: 64%
- Population Fragmented Nuclei (%) [7]: 32%
- Population Healthy Nuclei (%) [7]: 45%
- Population Hoechst High Intensity Objects (%) [7]: 13%
- Population Membrane Permeable-Phenotype (%) [7]: 10%
- Population Mitochondria Different-Phenotype (%) [7]: 46%
- Population Mitotic Cells (%) [7]: 35%
- Population Normal (%) [7]: 86%
- Population Pyknosed Nuclei (%) [7]: 21%
- Population Tubulin-Different-Phenotype (%) [7]: 92%
- Total Cell Count [7]: 163
- Population Apoptotic (%) [8]: 83%
- Population Fragmented Nuclei (%) [8]: 13%
- Population Healthy Nuclei (%) [8]: 73%
- Population Hoechst High Intensity Objects (%) [8]: 10%
- Population Membrane Permeable-Phenotype (%) [8]: 6%
- Population Mitochondria Different-Phenotype (%) [8]: 57%
- Population Mitotic Cells (%) [8]: 16%
- Population Normal (%) [8]: 90%
- Population Pyknosed Nuclei (%) [8]: 13%
- Population Tubulin-Different-Phenotype (%) [8]: 51%
- Total Cell Count [8]: 75
- Population Apoptotic (%) [9]: 52%
- Population Fragmented Nuclei (%) [9]: 17%
- Population Healthy Nuclei (%) [9]: 58%
- Population Hoechst High Intensity Objects (%) [9]: 12%
- Population Membrane Permeable-Phenotype (%) [9]: 23%
- Population Mitochondria Different-Phenotype (%) [9]: 2%
- Population Mitotic Cells (%) [9]: 47%
- Population Normal (%) [9]: 87%
- Population Pyknosed Nuclei (%) [9]: 23%
- Population Tubulin-Different-Phenotype (%) [9]: 20%
- Total Cell Count [9]: 83
- Population Apoptotic (%) [10]: 33%
- Population Fragmented Nuclei (%) [10]: 37%
- Population Healthy Nuclei (%) [10]: 59%
- Population Hoechst High Intensity Objects (%) [10]: 25%
- Population Mitochondria Different-Phenotype (%) [10]: 3%
- Population Mitotic Cells (%) [10]: 66%
- Population Normal (%) [10]: 74%
- Population Pyknosed Nuclei (%) [10]: 3%
- Population Tubulin-Different-Phenotype (%) [10]: 33%
- Total Cell Count [10]: 126
- Population Apoptotic (%) [11]: 62%
- Population Fragmented Nuclei (%) [11]: 41%
- Population Healthy Nuclei (%) [11]: 48%
- Population Hoechst High Intensity Objects (%) [11]: 20%
- Population Membrane Permeable-Phenotype (%) [11]: 15%
- Population Mitochondria Different-Phenotype (%) [11]: 21%
- Population Mitotic Cells (%) [11]: 37%
- Population Normal (%) [11]: 80%
- Population Pyknosed Nuclei (%) [11]: 10%
- Population Tubulin-Different-Phenotype (%) [11]: 90%
- Total Cell Count [11]: 190
- Population Apoptotic (%) [12]: 100%
- Population Fragmented Nuclei (%) [12]: 24%
- Population Healthy Nuclei (%) [12]: 74%
- Population Hoechst High Intensity Objects (%) [12]: 7%
- Population Membrane Permeable-Phenotype (%) [12]: 6%
- Population Mitochondria Different-Phenotype (%) [12]: 1%
- Population Mitotic Cells (%) [12]: 0%
- Population Normal (%) [12]: 92%
- Population Pyknosed Nuclei (%) [12]: 1%
- Population Tubulin-Different-Phenotype (%) [12]: 56%
- Total Cell Count [12]: 88

SMILES: Cc1cc(NC(=O)c2cccc(S(F)(F)(F)(F)F)c2)cc(-n2ccn3nc(-c4cccnc4)cc23)c1 [BAY-309]
- Population Apoptotic (%) [3]: 72% and 60%
- Population Fragmented Nuclei (%) [3]: 29% and 25%
- Population Healthy Nuclei (%) [3]: 45% and 52%
- Population Hoechst High Intensity Objects (%) [3]: 11% and 13%
- Population Mitochondria Different-Phenotype (%) [3]: 16% and 14%
- Population Mitotic Cells (%) [3]: 27% and 39%
- Population Normal (%) [3]: 88% and 86%
- Population Pyknosed Nuclei (%) [3]: 25% and 22%
- Total Cell Count [3]: 260 and 213
- Population Apoptotic (%) [4]: 54% and 62%
- Population Fragmented Nuclei (%) [4]: 66% and 44%
- Population Healthy Nuclei (%) [4]: 20% and 40%
- Population Hoechst High Intensity Objects (%) [4]: 29% and 31%
- Population Membrane Permeable-Phenotype (%) [4]: 16% and 20%
- Population Mitochondria Different-Phenotype (%) [4]: 33% and 35%
- Population Mitotic Cells (%) [4]: 45% and 37%
- Population Normal (%) [4]: 70% and 68%
- Population Pyknosed Nuclei (%) [4]: 12% and 16%
- Population Tubulin-Different-Phenotype (%) [4]: 50% and 80%
- Total Cell Count [4]: 122 and 73
- Population Apoptotic (%) [7]: 80% and 62%
- Population Fragmented Nuclei (%) [7]: 24% and 21%
- Population Healthy Nuclei (%) [7]: 47% and 56%
- Population Hoechst High Intensity Objects (%) [7]: 16% and 15%
- Population Mitotic Cells (%) [7]: 19% and 37%
- Population Normal (%) [7]: 83% and 84%
- Population Pyknosed Nuclei (%) [7]: 28% and 21%
- Population Tubulin-Different-Phenotype (%) [7]: 83% and 28%
- Total Cell Count [7]: 241 and 216
- Population Apoptotic (%) [8]: 60% and 90%
- Population Fragmented Nuclei (%) [8]: 66% and 57%
- Population Healthy Nuclei (%) [8]: 20% and 26%
- Population Hoechst High Intensity Objects (%) [8]: 36% and 25%
- Population Membrane Permeable-Phenotype (%) [8]: 11% and 0%
- Population Mitochondria Different-Phenotype (%) [8]: 29% and 22%
- Population Normal (%) [8]: 63% and 75%
- Population Pyknosed Nuclei (%) [8]: 12% and 15%
- Population Tubulin-Different-Phenotype (%) [8]: 41%
- Total Cell Count [8]: 128 and 92
